Measured values reported in ChEMBL document CHEMBL1275392, “Assessment of chemoselective neoglycosylation methods using chlorambucil as a model” (2010).

Tests used:
[1] = test system: A549; assay: Growth inhibition of human A549 cells expressing p53 after 7 days by celltiter-glo assay; format: functional; settings: A549, 168 h
[2] = test system: SK-OV-3; assay: Growth inhibition of human SKOV3 cells after 7 days by celltiter-glo assay; format: functional; settings: SK-OV-3, 168 h
[3] = test system: MCF7; assay: Growth inhibition of human MCF7 cells after 7 days by celltiter-glo assay; format: functional; settings: MCF7, 168 h
[4] = Growth inhibition of human p53 deficient Hep3B cells after 7 days by celltiter-glo assay; format: functional, Hep 3B2; settings: 168 h
Summary of the method: (§1)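 Cells seeded at 500 per well in 384-well plates. Compounds came from 30 mM DMSO stocks, serially diluted and tested in quadruplicate. Incubation was 7 d at 37 °C under 5% CO2. Calcein AM (10 μM) and EthD-1 were added, followed by a fluorescence read. CellTiter-Glo lysis was then done for 10 min at room temperature, with a luminescence read. GI50 came from curve fitting.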

[5] = test system: DU-145; assay: Growth inhibition of human DU145 cells after 7 days by celltiter-glo assay; format: functional; settings: DU-145, 168 h
[6] = test system: SF-268; assay: Growth inhibition of human SF268 cells after 7 days by celltiter-glo assay; format: functional; settings: SF-268, 168 h
[7] = test system: HT-29; assay: Growth inhibition of human HT-29 cells after 7 days by celltiter-glo assay; format: functional; settings: HT-29, 168 h
[8] = test system: HCT-15; assay: Growth inhibition of human HCT15 cells after 7 days by celltiter-glo assay; format: functional; settings: HCT-15, 168 h
[9] = Growth inhibition of human p53 deficient H1299 cells after 7 days by celltiter-glo assay; format: functional; settings: NCI-H1299, 168 h; summary of the method: as §1
[10] = test system: NCI-H460; assay: Growth inhibition of human NCI-H460 cells after 7 days by celltiter-glo assay; format: functional; settings: NCI-H460, 168 h

Structure (SMILES)	GI50 [1] [nM]	GI50 [2] [nM]	GI50 [3] [µM]	GI50 [4] [µM]	GI50 [5] [µM]	GI50 [6] [nM]	GI50 [7] [nM]	GI50 [8] [nM]	GI50 [9] [nM]	GI50 [10] [µM]
CON(CCCc1ccc(N(CCCl)CCCl)cc1)[C@@H]1O[C@H](CO)[C@@H](O)[C@H](F)[C@H]1O	3000	2200	7	3.2	4.1	2200	2600	1200	1300	7.1
CON(CCCc1ccc(N(CCCl)CCCl)cc1)C1OC[C@@H](O)[C@@H](O)[C@@H]1O (stereo not given in full)	2000	2000	4.6	1.6	3.3	1800	1500	900	730	5
CON(CCCc1ccc(N(CCCl)CCCl)cc1)C1OC[C@H](O)[C@@H](O)[C@H]1O (stereo not given in full)	2200	1800	0.94	3	3.9	1200	2400	950	880	5.8
CON(CCCc1ccc(N(CCCl)CCCl)cc1)[C@@H]1O[C@H](C)[C@@H](O)[C@H](O)[C@H]1O	4600	2900	5.8	4.4	4.9	2900	2200	1100	1800	8.5
CON(CCCc1ccc(N(CCCl)CCCl)cc1)C1OC[C@@H](O)[C@@H](O)[C@H]1O (stereo not given in full)	2800	2000	1.1	2.4	3.8	1900	2300	1800	3600	5.9
C[C@H]1OC(N(O)CCCc2ccc(N(CCCl)CCCl)cc2)[C@H](O)[C@@H](O)[C@H]1O (stereo not given in full)	6400	4700	2.7	3.6	5.7	1400	4600	3800	2600	4.9
CON(CCCc1ccc(N(CCCl)CCCl)cc1)[C@@H]1O[C@H](COCc2ccccc2)[C@@H](OCc2ccccc2)[C@H]1OCc1ccccc1	> 100000	> 100000	> 100	> 100	> 100	> 100000	> 100000	> 100000	82000	> 100
CO[C@@H]1[C@@H](OC(N)=O)[C@@H](O)C(N(CCCc2ccc(N(CCCl)CCCl)cc2)OC)OC1(C)C (stereo not given in full)	5800	5400	4.8	6	6.7	5100	6000	1700	1300	9.7
CON(CCCc1ccc(N(CCCl)CCCl)cc1)C1O[C@H](CO)[C@@H](O[C@@H]2O[C@H](CO)[C@H](O)[C@H](O)[C@H]2O)[C@H](O)[C@@H]1O (stereo not given in full)	56000	35000	26	38	43	19100	34000	31000	24000	57.7
CON(CCCc1ccc(N(CCCl)CCCl)cc1)C1OC[C@@H](O)[C@H](O)[C@@H]1O (stereo not given in full)	2300	1800	1	2.5	3.6	1600	2000	790	760	5.2
CON(CCCc1ccc(N(CCCl)CCCl)cc1)C1O[C@@H](CO)[C@H](O)[C@@H](O)[C@H]1O (stereo not given in full)	4100	2900	2.2	3.7	4.9	2000	3400	2200	1200	9.8
CON(CCCc1ccc(N(CCCl)CCCl)cc1)C1O[C@H](CO)[C@@H](O)[C@@H](O)[C@@H]1O (stereo not given in full)	2400	1900	6.5	1.7	4.1	1900	1600	1400	910	6.6
CON(CCCc1ccc(N(CCCl)CCCl)cc1)C1OC[C@H](O)[C@H](O)[C@H]1O (stereo not given in full)	2300	2200	5.4	1.9	3.6	1900	1900	1000	840	6.1
CON(CCCc1ccc(N(CCCl)CCCl)cc1)C1O[C@@H](C)[C@H](O)[C@@H](O)[C@H]1O (stereo not given in full)	2500	2000	2.2	2.6	4.2	1900	2400	2000	3700	5.3
CON(CCCc1ccc(N(CCCl)CCCl)cc1)C1C[C@H](O)[C@H](O)[C@@H](C)O1 (stereo not given in full)	2700	3000	6.3	3.2	4.3	2800	2100	1300	1100	6.5
O=C1O[C@@H]2[C@@H](O)[C@H](N(O)CCCc3ccc(N(CCCl)CCCl)cc3)O[C@@H]2[C@@H]1O	10400	10100	4.1	7.2	14.8	3100	9900	8500	3800	13.1
CON(CCCc1ccc(N(CCCl)CCCl)cc1)C1O[C@@H](CO)[C@H](O)[C@@H](O)[C@@H]1O (stereo not given in full)	3300	2500	3.2	3.9	4.8	2000	2900	880	550	8
CON(CCCc1ccc(N(CCCl)CCCl)cc1)C1O[C@@H](CO)[C@H](O)[C@H](O)[C@@H]1O (stereo not given in full)	3500	3100	9	2.5	6	3200	2200	1700	1300	10.4
CON(CCCc1ccc(N(CCCl)CCCl)cc1)C1C[C@@H](O)[C@@H](O)CO1 (stereo not given in full)	2500	2200	1.3	2.5	3.3	2000	2300	2200	3900	5.2
C=CCOC(=O)NC[C@H]1O[C@@H](N(CCCc2ccc(N(CCCl)CCCl)cc2)OC)[C@H](O)[C@@H](O)[C@@H]1O	4500	2900	7.4	4.6	6.2	3100	2800	2100	2100	11
CON(CCCc1ccc(N(CCCl)CCCl)cc1)C1OC[C@H](O)[C@H]1O (stereo not given in full)	2000	2100	0.87	1.4	2.1	1300	1200	820	720	1.9
